Only some compounds are listed: those with a hit (about 3.7% of all), similar ones and a draw of the others.
HCV NS3 hel inh – inhibitors of HCV NS3 helicase, primary screen, biochemical, Cy5 molecular beacon fluorescence. inhibition, % at 10.9 µM. actives 0.56% (n = 290,000). AID 1800, 2009. NS3 helicase DNA unwinding;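 active = inhibition above the mean of all tested compounds plus 3 SD, set per campaign, cut at about 35% in these data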;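 note: 0% = DMSO wells and 100% = thioflavine S control wells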
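System: Hepatitis C virus NS3 helicase domain fragment enzyme | Reagent: Annealed dual-labelled DNA beacon duplex, ATP-started | Compound dosing: 10.9 µM single point, 0.8% DMSO | Incubation: 1 h reaction at 25 °C, ATP-initiated | Technique: Cy5 fluorescence | Evaluation: Percent inhibition from t60/t0 fluorescence ratio | Benchmarks: Low DMSO, high thioflavine S at 110 µM | Replication: Singlicate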
TAAR1 antagonist – human TAAR1 antagonists, primary screen, Fluo-8 calcium fluorescence, CHO RD-HGA16 cells; Trace amine-associated receptor 1 (Homo sapiens), Q96RJ0; antagonist; inhibition, % at 3 µM; actives 1.5% (n = 360,000); AID 624466, 2012;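 active = inhibition above a per-plate cutoff, the mean inhibition of test compounds on that plate plus 3 SD, cut at about 49% in these data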;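 note: 0% = DMSO plus EC80 beta-PEA response and 100% = DMSO alone without agonist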
Target sequence (Q96RJ0 whole entry, looked up): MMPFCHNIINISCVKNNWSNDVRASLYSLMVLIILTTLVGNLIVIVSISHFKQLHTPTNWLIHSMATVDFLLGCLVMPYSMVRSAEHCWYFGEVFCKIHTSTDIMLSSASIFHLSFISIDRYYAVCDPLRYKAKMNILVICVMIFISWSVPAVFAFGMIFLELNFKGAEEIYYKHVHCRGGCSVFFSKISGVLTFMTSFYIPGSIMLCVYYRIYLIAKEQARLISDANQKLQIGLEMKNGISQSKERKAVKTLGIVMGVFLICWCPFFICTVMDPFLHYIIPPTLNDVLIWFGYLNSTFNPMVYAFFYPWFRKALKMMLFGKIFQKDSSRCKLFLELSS
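System: RD-HGA16 CHO cells with stable hTAAR1 and Gα16 | Probe or stimulus: EC80 β-phenethylamine stimulus | Dosing: 3 µM, single point | Times: Dye loading 75 min at 37 °C, then 30 min room temperature | Measured by: Fluo-8 calcium-sensitive fluorescence | Read-out basis: % inhibition of agonist calcium response | Replicates: n of 1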
TAAR1 ag – human TAAR1 agonists, primary screen, Fluo-8 calcium fluorescence, CHO RD-HGA16 cells; Trace amine-associated receptor 1 (Homo sapiens), Q96RJ0; vehicle wells 0%, saturating PEA agonist 100%; activation, % at 3 µM; actives 0.99% (n = 360,000);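 active = activation above the mean activation of all test compounds in the run plus 3 SD, cut at about 38% in these data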
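Assay system – CHO-derived RD-HGA16 cells with stable Gα16 and human TAAR1 · Compound dosing – one-point dosing at 3 µM (nominal) · Incubation – 17-24 h seeding, 75 min 37 °C dye, 30 min RT · Measured by – kinetic Fluo-8 calcium fluorescence · Control set – DMSO vehicle as 0%, PEA at EC100 as 100% · Repeats – single well for each compound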
rCAG binder – binders of r(CAG) RNA repeats, primary screen, biochemical, fluorescence; r(CAG) RNA repeat, TO-PRO-1 dye displacement fluorescence; inhibition, % at 3 µM; actives 1.3% (n = 370,000); AID 651821, 2012;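 active = inhibition above the plate cutoff, the mean of all test compounds on that plate plus 3 SD, cut at about 35% in these data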;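 note: 0% = DMSO alone and 100% = 100 µM mitoxantrone as full dye displacement; higher means more dye released from RNA so lower well fluorescence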
core dimer inh – inhibitors of HCV core protein dimerization, primary screen, biochemical, TR-FRET, high-throughput; inhibition, % at 5 µM; TR-FRET GST/Flag-core106 dimerization, 1536-well; actives 0.33% (n = 300,000);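 active = inhibition above the mean of all tested compounds plus 3 SD, set per screening campaign, cut at about 45% in these data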
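Assay system: tagged HCV core106 pair (GST and Flag); medium: KF-containing HEPES buffer, pH 7.45, DTT, CHAPS, BSA; also added: Eu donor and XL665 acceptor anti-tag antibodies; dosing: 5 µM single dose; timing: compound-protein-antibody incubation 4 h at 22.5 °C; signal: TR-FRET 671 and 617 nm emission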
Starred values were filed as active, the others as inactive; . = no result shown.

SMILES	HCV NS3 hel inh	TAAR1 antagonist	TAAR1 ag	rCAG binder	core dimer inh
O=C(N/N=C/C(Br)=C\c1ccccc1)c1ccc2nc[nH]c2c1	-8	54*	9	9	-8
O=C(Nc1nncs1)Oc1ccccc1	5	-7	10	2	-1
CN1/C(=C/C2CC(=O)N(c3cccc4ccccc34)C2=O)C(C)(C)c2ccccc21 (stereo not drawn)	15	50*	16	17	11
C=CCN(c1ccccc1)S(=O)(=O)c1ccc(Cl)c(C(=O)OCC(=O)c2[nH]c(C)c(C(C)=O)c2C)c1	-6	50*	5	11	21
C=CCn1c(COc2ccc(Cl)cc2)nnc1SCC(=O)c1ccccc1	.	.	.	0	.
CCc1cccc2c(C(=O)COC(=O)[C@@H]3CC(O)CN3S(=O)(=O)c3ccccc3[N+](=O)[O-])c[nH]c12 (stereo partly drawn)	.	56*	11	8	.
C[C@H]1COc2cccc(N3CCSCC3)c2S(=O)(=O)N1C	.	.	.	0	.
Cc1ccc2nc3c(cc(C(=O)NCc4ccco4)c(=N)n3Cc3ccco3)c(=O)n2c1	12	1	9	13	70*
C[C@H](NC(=O)c1nc[nH]c1C(=O)N[C@@H](C)c1ccccc1)c1ccccc1	.	54*	42*	-1	.
Nc1cccc(-c2cn(-c3cc4cc(C#CC5(O)CCCCC5)ccc4oc3=O)nn2)c1	.	58*	30	6	.
O=C(CCC(=O)c1cccs1)Nc1ccc(F)c(F)c1F	5	-23	1	12	52*
O=S(=O)(O)c1cc(O)c2cc(Nc3ccccc3)ccc2c1	.	4	0	43*	.
O=C1CSc2ccc(C(=O)N3CCCC(C(=O)N4CCOCC4)C3)cc2N1 (stereo not drawn)	.	.	.	2	.
Cc1nc2ccccn2c1-c1csc(Nc2cccc(O)c2)n1	9	55*	2	5	.
CCN(CC(=O)Nc1ccccc1OC)C(=O)c1ccc2[nH]c3c(c2c1)CC(C)CC3 (stereo not drawn)	.	56*	24	6	.
O=C(NCC(c1ccco1)N1CCCC1)c1ccc(S(=O)(=O)Nc2ccc(F)cc2)cc1 (stereo not drawn)	.	-7	40*	4	.
CCc1c(-c2ccc(F)cc2)ncn1CCc1ccccc1OC	.	-24	3	2	.
COc1cccc(C(=O)NCCN2C(=O)C3C4C=CC(C4)C3C2=O)c1 (stereo not drawn)	.	.	.	1	.
CC(C)CCOc1ccc(Cl)cc1CN1CCOCC1	-8	45	39*	-8	-3
CCOC(=O)[C@]12CCCC3=C1N(CCC3)C(=O)[C@@H](CC(=O)NCCCCc1ccccc1)C2	.	.	.	1	.
O=C1c2ccccc2S(=O)(=O)N1Cc1cccc(S(=O)(=O)N2CCOCC2)c1	4	4	7	0	-2
COc1ccc(Cl)cc1NC(=O)c1cc(-c2ccco2)on1	18	-8	0	18	63*
Cc1nnsc1NC(=O)OCc1ccccc1Cl	-9	5	41*	4	0
COc1ccccc1C(=O)NNC(=S)NC(=O)c1ccco1	2	24	40*	0	-10
CCOC(=O)C1=C(N)N2C(=O)C(C)SC2=C(C(=O)OC)C1c1ccccc1OC (stereo not drawn)	-6	14	37*	0	8
SMILES	HCV NS3 hel inh	TAAR1 antagonist	TAAR1 ag	rCAG binder	core dimer inh
Cc1cc(C)c(NC(=O)COC(=O)c2ccc([N+](=O)[O-])s2)c(C)c1	-1	-15	3	0	11
COC(=O)C[C@@H]1CC[C@@H]2[C@@H](COc3ccc(NC(C)=O)cc3C(=O)N2C)O1	.	.	.	0	.
Fc1ccc(N2CCN(C3=Nc4ccccc4Sc4ccccc43)CC2)cc1	.	.	.	9	.
COc1ccccc1/C=c1\sc2nc(-c3ccco3)nn2c1=O	16	.	.	.	57*
Cc1noc(C)c1NC(=O)Nc1ccc2c(c1)C(=O)N(C)[C@H]1CC[C@H](CC(=O)NCc3ccc(Cl)cc3)O[C@@H]1CO2	.	.	.	4	.
CCN(CC)S(=O)(=O)c1ccc(/C=C/C(=O)OCC(=O)Nc2cccnc2Cl)cc1	.	49*	17	2	.
CCCCNS(=O)(=O)c1ccc2nc(SCC(=O)Nc3sccc3C#N)[nH]c2c1	-18	47	28	38*	17
Cc1ccccc1OCC(O)CN (stereo not drawn)	-8	-17	38*	-5	-2
COC(=O)c1cc(-c2cccc(C(F)(F)F)c2)c(=O)n2c1CCC2	.	.	.	0	.
COc1ccccc1C(=O)NCC(=O)N/N=C/c1cc(Br)ccc1OCc1ccccc1	0	49*	5	9	18
CCNC(=O)N(C)[C@H]1C[C@H]2c3[nH]c4c(-c5cccc(C)c5)cccc4c3CCN2C(=O)[C@H]1[C@H](C)O	.	.	.	8	.
O=C(Nc1ccc(N2CCOCC2)cc1)Nc1ccc2nc(-c3ccco3)c(-c3ccco3)nc2c1	-5	49*	9	26	-2
CCOC(=O)CSc1nnc(CNc2ccc(Cl)cc2)n1-c1ccccc1	-2	52*	16	-4	8
COc1cccc(-c2nc(-c3ccc(NC(=O)c4cccnc4)cc3)no2)c1	0	3	3	0	-1
Cc1ccc(S(=O)(=O)c2cc(Nc3ccccc3)ccc2O)cc1	.	-3	0	15	-27
CCN(Cc1cn(Cc2ccccc2)nn1)S(=O)(=O)c1ccc(N2CCCC2)cc1Br	.	.	.	7	.
O=C(Nc1ccc(N2CCN(c3ccc(O)cc3)CC2)cc1)Oc1ccccc1	-12	-10	4	4	59*
CC(C)C[C@H](NC(=O)c1nc[nH]c1C(=O)NCCCCCNC(=O)OC(C)(C)C)C(=O)OCc1ccccc1	-20	42	11	-3	-1
CN1Cc2nnn(Cc3ccccc3)c2-c2cc(N3CCCCC3)ccc2S1(=O)=O	.	.	.	4	.
N#CCC[C@@H]1CC[C@]2(CCCN(S(=O)(=O)C3CCCCC3)C2)O1	.	.	.	3	.
Cc1cc(N2CCN(CC(C)(C)O)C[C@H]2C)ccc1N1CCN(Cc2ccccc2)[C@H](C)C1	.	-14	2	-2	.
COc1ccc(CN(CCN2CCOCC2)C(=O)c2cc(Cl)ccc2F)cc1OC	.	.	.	1	.
CC(C)CNC(=O)COC(=O)c1c2c(nc3ccccc13)/C(=C\c1cccs1)CC2	.	50*	0	20	.
